Measured values from ChEMBL document CHEMBL1132961 (J Med Chem, 2000).

Assays:
[1] = AUC value in mice; type: ADME, organism-based; settings: mouse, plasma
In short: (§1)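 Mice dosed orally by gavage at 25 mg/kg. Vehicle was usually 20% 0.1 N NaOH/80% 0.5% methylcellulose, and in two cases 20% 0.1 N NaOH/80% PEG 400. Plasma Cmax and AUC measured; AUC not determined where Cmax was too low.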

[2] = Tested for maximum plasma concentration in mice; type: ADME, organism-based; settings: mouse; in short: as §1
[3] = Concentration which elicits cytotoxicity in 50% of uninfected human lymphocyte derived CEM cells; type: cell-based, CCRF-CEM; settings: uninfected CCRF-CEM cells, read-out: TC50 (the source's name)
In short: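 Cytotoxicity measured in uninfected human lymphocyte-derived CEM cells by XTT protocol.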

[4] = system: Human immunodeficiency virus 1; assay: Effective concentration at which 50% of the HIV-IIIB-infected human lymphocyte-derived CEM cells protected from HIV-1 infection; settings: Human immunodeficiency virus 1, CCRF-CEM
[5] = Tested for maximum plasma concentration in rats; type: ADME, organism-based; settings: rat
In short: (§2)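 Rats given 10 mg/kg orally in NaOH solution buffered to pH 7.4. Plasma Cmax, T1/2 and AUC determined.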

[6] = target: T1, Human immunodeficiency virus type 1 protease (Human immunodeficiency virus 1, UniProt Q72874); assay: Tested for binding affinity against HIV protease
[7] = Half-life period in rat; type: ADME, organism-based; settings: in vivo; in short: as §2
[8] = AUC value in rat; type: ADME; settings: plasma; in short: as §2
[9] = Effective concentration required for antiviral activity against HIV-1 RoJo in PBMC cells; type: functional, cell-based; settings: Homo sapiens
In short: (§3)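 PBMC cells infected with HIV-1 clinical isolates, using an XTT cytopathic assay similar to the CEM assay. EC50 read as protection from viral cytopathic effect.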

[10] = Effective concentration required for antiviral activity against HIV-1 SLKA in PBMC cells; type: functional, cell-based; settings: Homo sapiens; in short: as §3
[11] = Tested for cytotoxic activity against HIV-1 144-44 in PBMC cells; type: cell-based; settings: human, read-out: TC50 (the source's name)
[12] = Effective concentration required for antiviral activity against HIV-1 WeJo in PBMC cells; type: functional, cell-based; settings: Homo sapiens; in short: as §3
[13] = Effective concentration required for antiviral activity against HIV-1 TEKI in PBMC cells; type: functional, cell-based; settings: Homo sapiens; in short: as §3
[14] = Effective concentration required for antiviral activity against HIV-1 144-44 in PBMC cells; type: functional, cell-based; settings: Homo sapiens; in short: as §3
[15] = Effective concentration required for antiviral activity against HIV-1 1026-60 in PBMC cells; type: functional, cell-based; settings: Homo sapiens; in short: as §3
[16] = Tested for cytotoxic activity against HIV-1 1026-60 in PBMC cells; type: cell-based; settings: human, read-out: TC50 (the source's name)
[17] = target: T1, Human immunodeficiency virus type 1 protease; assay: Activity of potent nonpeptidic inhibitor against protease
In short: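 Incubated with 40 µM His-Lys-Ala-Arg-Val-Leu-(p-NO₂-Phe)-Glu-Ala-Nle-Ser-NH₂ in 1.0% DMSO, pH 6.2 MES buffer (DTT, NaCl, EDTA, PEG 8000) for 60 min at 37 °C, then TFA quench. Substrate and product separated by reverse-phase HPLC, read at 220 nm. % control = conversion with inhibitor / conversion without × 100; IC50 derived.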

[18] = Tested for cytotoxic activity against HIV-1 1002-60 in PBMC cells; type: cell-based; settings: human, read-out: TC50 (the source's name)
[19] = Effective concentration required for antiviral activity against HIV-1 1002-60 in PBMC cells; type: functional, cell-based; settings: Homo sapiens; in short: as §3
[20] = target: T2, CYP2C9 (Homo sapiens, UniProt P11712); assay: Residual activity of cytochrome P450 2C9 at 1 uM
T2 sequence (P11712 whole entry): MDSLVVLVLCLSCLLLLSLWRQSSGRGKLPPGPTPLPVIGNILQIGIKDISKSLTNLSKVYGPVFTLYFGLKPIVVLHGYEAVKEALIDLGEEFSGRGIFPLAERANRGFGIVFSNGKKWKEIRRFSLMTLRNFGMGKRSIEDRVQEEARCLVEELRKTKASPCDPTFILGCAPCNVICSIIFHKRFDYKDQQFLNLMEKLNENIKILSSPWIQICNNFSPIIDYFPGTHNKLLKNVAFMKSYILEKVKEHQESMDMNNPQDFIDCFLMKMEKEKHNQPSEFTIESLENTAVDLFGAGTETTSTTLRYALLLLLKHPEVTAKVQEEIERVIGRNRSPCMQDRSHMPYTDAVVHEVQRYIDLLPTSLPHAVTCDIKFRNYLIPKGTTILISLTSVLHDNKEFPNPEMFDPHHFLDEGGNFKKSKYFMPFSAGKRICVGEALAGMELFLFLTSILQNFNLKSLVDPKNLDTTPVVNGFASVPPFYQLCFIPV

[21] = target: T3, CYP3A4 (Homo sapiens, UniProt P08684); assay: Residual activity of cytochrome P4503A4 at 10 uM
T3 sequence (P08684 whole entry): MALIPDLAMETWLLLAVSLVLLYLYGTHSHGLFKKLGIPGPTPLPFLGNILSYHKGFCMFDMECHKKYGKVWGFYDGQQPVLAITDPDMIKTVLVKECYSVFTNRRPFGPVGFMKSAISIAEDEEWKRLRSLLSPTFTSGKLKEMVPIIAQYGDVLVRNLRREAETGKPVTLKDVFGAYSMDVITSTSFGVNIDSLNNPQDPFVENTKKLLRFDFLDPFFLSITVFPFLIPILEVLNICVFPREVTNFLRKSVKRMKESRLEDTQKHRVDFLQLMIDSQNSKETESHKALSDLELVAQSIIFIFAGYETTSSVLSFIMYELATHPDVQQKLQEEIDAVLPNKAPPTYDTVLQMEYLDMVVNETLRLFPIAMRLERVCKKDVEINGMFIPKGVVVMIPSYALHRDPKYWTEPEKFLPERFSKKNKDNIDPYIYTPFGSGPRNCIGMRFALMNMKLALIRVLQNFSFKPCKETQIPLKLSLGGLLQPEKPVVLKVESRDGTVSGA

[22] = target: T2, CYP2C9; assay: Residual activity of cytochrome P450 at 10 uM
[23] = target: T3, CYP3A4; assay: Residual activity of cytochrome P4503A4 at 100 uM
[24] = target: T3, CYP3A4; assay: Residual activity of cytochrome P4503A4 at 1 uM
[25] = pooled result: one value given for 5 cell lines, strains, targets or settings

Row | SMILES | Cmax [2] | CC50 [3] | EC50 [4] | Ki [6] | IC50 [17] | also measured
1 | Cc1cc(SC2=C(O)O[C@](CCc3ccccc3)(C(C)C)CC2=O)c(C(C)(C)C)cc1NS(=O)(=O)c1ccc(C(F)(F)F)cn1 | 9.2 µM | 65000 nM | 450 nM | 0.31 nM |  | AUC [1]: 22000 ng·h/mL; Cmax [5]: 3.5 µM; half-life [7]: 2.3 h; AUC [8]: 6700 ng·h/mL
2 | Cc1cc(SC2=C(O)O[C@](CCc3ccccc3)(C(C)C)CC2=O)c(C(C)(C)C)cc1NS(=O)(=O)c1ccc(C#N)cc1 | 10.3 µM | 31000 nM | 220 nM | 0.2 nM |  | EC50 [9]: 120 nM; Cmax [5]: 3.96 µM; EC50 [10]: 120 nM; CC50 [11, 25]: 55600 nM; half-life [7]: 5.7 h; AUC [8]: 10000 ng·h/mL; EC50 [12]: 110 nM; EC50 [13]: 100 nM; EC50 [14]: 580 nM
3 | Cc1cc(SC2=C(O)OC(CCc3ccc(O)cc3)(C(C)C)CC2=O)c(C(C)(C)C)cc1OS(=O)(=O)c1cccs1 (centres undefined) |  | 72000 nM | 2400 nM |  | 21.8 nM | EC50 [15]: 1420 nM; EC50 [9]: 700 nM; CC50 [16]: > 100000 nM; EC50 [10]: 500 nM; CC50 [11, 25]: > 100000 nM; EC50 [12]: 390 nM; EC50 [13]: 780 nM; EC50 [14]: 540 nM
4 | CC(C)(C)NC(=O)[C@@H]1C[C@@H]2CCCC[C@@H]2CN1C[C@@H](O)[C@H](Cc1ccccc1)NC(=O)[C@H](CC(N)=O)NC(=O)c1ccc2ccccc2n1 |  |  |  |  |  | EC50 [15]: 19400 nM; CC50 [16]: > 50000 nM; CC50 [11]: > 50000 nM; CC50 [18]: > 50000 nM; EC50 [19]: 14500 nM; EC50 [14]: 11100 nM
5 | Cc1cc(SC2=C(O)O[C@](CCc3ccc(O)cc3)(C(C)C)CC2=O)c(C(C)(C)C)cc1OS(C)(=O)=O | 6.54 µM | 80000 nM | 530 nM | 0.03 nM |  | AUC [1]: 5400 ng·h/mL; Cmax [5]: 6.54 µM; half-life [7]: 0.94 h; AUC [8]: 5390 ng·h/mL
6 | Cc1cc(SC2=C(O)OC(CCc3ccccc3)(C(C)C)CC2=O)c(C(C)(C)C)cc1NS(=O)(=O)c1ccc(C(F)(F)F)cn1 (centres undefined) |  | 66000 nM | 600 nM | 1.04 nM |  | EC50 [15]: 270 nM; EC50 [9]: 680 nM; CC50 [16]: > 100000 nM; EC50 [10]: 710 nM; CC50 [11, 25]: > 100000 nM; CC50 [18]: > 100000 nM; EC50 [19]: 610 nM; EC50 [12]: 690 nM; EC50 [13]: 810 nM; EC50 [14]: 260 nM
7 | Cc1cc(SC2=C(O)OC(CCc3ccc(O)cc3)(C(C)C)CC2=O)c(C(C)(C)C)cc1NS(=O)(=O)c1ccc(C#N)cc1 (centres undefined) |  | 85000 nM | 1600 nM | 0.41 nM | 2.2 nM | 
8 | Cc1cc(SC2=C(O)OC(CCc3ccc(O)cc3)(C(C)C)CC2=O)c(C(C)(C)C)cc1OS(C)(=O)=O (centres undefined) |  | > 100000 nM | 600 nM |  | 2.2 nM | EC50 [15]: 1120 nM; EC50 [9]: 1240 nM; CC50 [16]: > 100000 nM; EC50 [10]: 1790 nM; CC50 [11, 25]: > 100000 nM; CC50 [18]: > 100000 nM; EC50 [19]: 1840 nM; EC50 [12]: 2050 nM; EC50 [13]: 1930 nM; EC50 [14]: 730 nM
9 | Cc1cc(SC2=C(O)O[C@](CCc3ccc(O)cc3)(C(C)C)CC2=O)c(C(C)(C)C)cc1NS(=O)(=O)c1ccc(C(F)(F)F)cn1 |  | 66000 nM | 1800 nM | 0.39 nM |  | 
10 | Cc1cc(SC2=C(O)OC(CCc3ccccc3)(C(C)C)CC2=O)c(C(C)(C)C)cc1NS(=O)(=O)c1ccccn1 (centres undefined) | 1.14 µM | 67000 nM | 700 nM |  | 3 nM | 
11 | Cc1cc(SC2=C(O)OC(CCc3ccc(O)cc3)(C(C)C)CC2=O)c(C(C)(C)C)cc1NS(=O)(=O)c1ccccc1 (centres undefined) |  | 74000 nM | 1400 nM | 0.53 nM | 1.8 nM | 
12 | Cc1cc(SC2=C(O)OC(CCc3ccccc3)(C(C)C)CC2=O)c(C(C)(C)C)cc1NS(=O)(=O)c1cccc(C#N)c1 (centres undefined) |  | 66000 nM | 1500 nM | 1.4 nM |  | 
13 | Cc1cc(SC2=C(O)OC(CCc3ccccc3)(C(C)C)CC2=O)c(C(C)(C)C)cc1OS(=O)(=O)c1ccc(C#N)cc1 (centres undefined) |  | 25000 nM | 1100 nM | 0.7 nM |  | 
14 | Cc1cc(SC2=C(O)O[C@@](CCc3ccc(O)cc3)(C(C)C)CC2=O)c(C(C)(C)C)cc1NS(=O)(=O)c1ccc(C(F)(F)F)cn1 |  | 66000 nM | 18000 nM | 9.54 nM |  | 
15 | Cc1cc(SC2=C(O)OC(CCc3ccccc3)(C(C)C)CC2=O)c(C(C)(C)C)cc1O (centres undefined) |  | 66000 nM | 1800 nM | 1.1 nM |  | 
16 | Cc1cc(SC2=C(O)OC(CCc3ccccc3)(C(C)C)CC2=O)c(C(C)(C)C)cc1NS(C)(=O)=O (centres undefined) |  | > 100000 nM | 1600 nM | 0.83 nM |  | 
17 | Cc1cc(SC2=C(O)OC(CCc3ccc(O)cc3)(C(C)C)CC2=O)c(C(C)(C)C)cc1OS(=O)(=O)c1ccc(C#N)cc1 (centres undefined) |  | 67000 nM | 600 nM |  | 4.5 nM | residual activity at 1 µM [20]: 83.5%; residual activity at 10 µM [21]: 34.6%; residual activity at 10 µM [22]: 18.1%; residual activity at 100 µM [23]: 6.86%; residual activity at 1 µM [24]: 79%
18 | Cc1cc(SC2=C(O)OC(CCc3ccc(O)cc3)(C(C)C)CC2=O)c(C(C)(C)C)cc1OS(=O)(=O)c1cccnc1 (centres undefined) | 0.63 µM | 76000 nM | 1600 nM |  | 3.5 nM | 
19 | Cc1cc(SC2=C(O)OC(CCc3ccccc3)(C(C)C)CC2=O)c(C(C)(C)C)cc1NS(=O)(=O)c1ccc(C#N)cc1 (centres undefined) | 2 µM | 66000 nM | 500 nM |  | 9.1 nM | 
20 | Cc1cc(SC2=C(O)OC(CCc3ccc(O)cc3)(C(C)C)CC2=O)c(C(C)(C)C)cc1NS(=O)(=O)c1ccc(C(F)(F)F)cc1 (centres undefined) |  | 66000 nM | 1100 nM |  | 18.3 nM | 
21 | Cc1cc(SC2=C(O)OC(CCc3ccc(O)cc3)(C(C)C)CC2=O)c(C(C)(C)C)cc1NS(=O)(=O)c1ccc(C(F)(F)F)cn1 (centres undefined) | 1.27 µM | 68000 nM | 4300 nM |  |  | AUC [1]: 980 ng·h/mL
22 | CCNS(=O)(=O)Oc1cc(C(C)(C)C)c(SC2=C(O)OC(CCc3ccccc3)(C(C)C)CC2=O)cc1C (centres undefined) | 0.62 µM | 67000 nM | 800 nM |  |  | 
23 | Cc1cc(SC2=C(O)OC(CCc3ccc(O)cc3)(C(C)C)CC2=O)c(C(C)(C)C)cc1NS(=O)(=O)c1cccc(C#N)c1 (centres undefined) |  | > 100000 nM | 5300 nM | 0.21 nM |  | 
24 | Cc1cc(SC2=C(O)O[C@@](CCc3ccccc3)(C(C)C)CC2=O)c(C(C)(C)C)cc1NS(=O)(=O)c1ccc(C(F)(F)F)cn1 |  | 66000 nM | 5900 nM | 6.4 nM |  | 
